Results from ChEMBL document CHEMBL5344428, “Discovery, Crystallographic Studies, and Mechanistic Investigations of Novel Phenylalanine Derivatives Bearing a Quinazolin-4-one Scaffold as Potent HIV Capsid Modulators” (J Med Chem, 2023).

Tests used:
[1] = Selectivity index, ratio of CC50 for cytotoxicity against human MT4 cells to EC50 for antiviral activity against HIV2 ROD infected in human MT4 cells; format: toxicity, cell-based; settings: read-out: Ratio CC50/EC50
Procedure, shortened: (§1)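 SI is CC50 divided by EC50. CC50 comes from MTT viability of uninfected MT-4 cells. EC50 comes from MTT-read protection of MT-4 cells infected with HIV-1 IIIB or HIV-2 ROD. Each value was run in at least triplicate.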

[2] = Selectivity index, ratio of CC50 for cytotoxicity against human MT4 cells to EC50 for antiviral activity against HIV1 IIIB infected in human MT4 cells; format: toxicity, cell-based; settings: read-out: Ratio CC50/EC50; procedure, shortened: as §1
[3] = Cytotoxicity against human MT4 cells assessed as reduction in cell viability incubated for 5 days by MTT assay; format: toxicity, cell-based; settings: MT4 cells, time 5 day
Procedure, shortened: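 Uninfected MT-4 cells were exposed to compound, and viability was read by the MTT method. […] Each value was run in at least triplicate and averaged from at least three independent experiments.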

[4] = test system: Human immunodeficiency virus 1; assay: Antiviral activity against HIV1 IIIB infected in human MT4 cells assessed as reduction in virus induced cytopathic effect measured after 5 days by MTT assay; format: functional, organism-based; settings: Human immunodeficiency virus 1, IIIB, MT4, 120 h
Procedure, shortened: (§2)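 MT-4 cells were infected with HIV-1 IIIB or HIV-2 ROD, and cell viability was read by MTT. […] Each value was run in at least triplicate and averaged from at least three independent experiments.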

[5] = test system: Human immunodeficiency virus 2; assay: Antiviral activity against HIV2 ROD infected in human MT4 cells assessed as reduction in virus induced cytopathic effect measured after 5 days by MTT assay; format: functional, organism-based; settings: Human immunodeficiency virus 2, ROD, MT4, 120 h; procedure, shortened: as §2
[6] = Selectivity ratio of EC50 for antiviral activity against HIV1 IIIB infected in human MT4 cells to EC50 for antiviral activity against HIV2 ROD infected in human MT4 cells; format: toxicity, cell-based
Procedure, shortened: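 Ratio is EC50 against HIV-1 IIIB divided by EC50 against HIV-2 ROD. Both EC50 values come from MTT-read protection of infected MT-4 cells.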

SMILES | selectivity ratio [1] | selectivity ratio [2] | CC50 at 120 h [3] [µM] | EC50 [4] [µM] | EC50 [5] [µM] | Ratio EC50 [6]
COc1ccc(N(C)C(=O)[C@H](Cc2cc(F)cc(F)c2)NC(=O)CN2CCN(C(=O)Cc3c[nH]c4ccc(Br)cc34)CC2=O)cc1 | < 1 | < 1 | 3.15 | > 3.15 | > 3.15 | –
COc1ccc(N(C)C(=O)[C@H](Cc2ccccc2)NC(=O)Cn2ccc(NC(=O)c3ccc(N)cc3)cc2=O)cc1 | 11 | – | 189 | – | 17.1 | > 11.04
COc1ccc(N(C)C(=O)[C@H](Cc2ccccc2)NC(=O)CN2CCN(C(=O)c3ccc(NC(=O)C4CC4)cc3)CC2=O)cc1 | 11.2 | < 1 | 168 | – | 15 | > 11.15
COc1ccc(N(C)C(=O)[C@H](Cc2ccccc2)NC(=O)Cn2ccc(NC(=O)c3ccc([N+](=O)[O-])cc3)cc2=O)cc1 | – | – | 31.9 | > 31.9 | > 31.9 | –
COc1ccc(N(C)C(=O)[C@H](Cc2cc(F)cc(F)c2)NC(=O)CN(Cc2ccccc2)C(=O)Cc2ccc3ccccc3c2)cc1 | < 1 | < 1 | 176 | – | > 18.9 | –
COc1ccc(N(C)C(=O)[C@H](Cc2cc(F)cc(F)c2)NC(=O)CN2CCN(C(=O)Cc3c[nH]c4ccc(OC)cc34)CC2=O)cc1 | < 1 | < 1 | 15.9 | > 15.9 | > 15.9 | –
COc1ccc(N(C)C(=O)[C@H](Cc2cc(F)cc(F)c2)NC(=O)CN(Cc2ccc(F)cc2)C(=O)Cc2cccc3ccccc23)cc1 | > 33 | – | > 191 | – | 5.87 | > 32.6
COc1ccc(N(C)C(=O)[C@H](Cc2ccccc2)NC(=O)Cn2ccc(NC(=O)c3ccc(Cl)cc3)cc2=O)cc1 | – | – | 25.5 | > 25.5 | > 25.5 | –
COc1ccc(N(C)C(=O)[C@H](Cc2cc(F)cc(F)c2)NC(=O)CN2CCN(C(=O)c3ccc(NS(C)(=O)=O)cc3)CC2=O)cc1 | > 1.04 | > 1.18 | > 190 | – | – | 0.88
COc1ccc(N(C)C(=O)[C@H](Cc2ccccc2)NC(=O)CN2CCN(C(=O)Cc3c[nH]c4ccc(O)cc34)CC2=O)cc1 | > 1.12 | > 1.06 | > 209 | – | – | 1.06
COc1ccc(-n2c(SCCC3CCCCC3)nnc2[C@H](Cc2ccccc2)NC(=O)Cc2c(C)[nH]c3ccccc23)cc1 | – | – | > 206 | – | – | –
COc1ccc(-n2c(SCc3ccc(B(O)O)cc3)nnc2[C@H](Cc2ccccc2)NC(=O)Cc2c(C)[nH]c3ccccc23)cc1 | – | 8 | 20.8 | 2.71 | > 20.8 | < 0.13
COc1ccc(N(C)C(=O)[C@H](Cc2cc(F)cc(F)c2)NC(=O)CN2CCN(C(=O)Cc3c[nH]c4ccc(O)cc34)CC2=O)cc1 | 2.65 | < 1 | 132 | – | 49.6 | –
COc1ccc(-n2c(SCc3ccncc3)nnc2[C@H](Cc2ccccc2)NC(=O)Cc2c(C)[nH]c3ccccc23)cc1 | 6 | 9 | – | 2.89 | 4.27 | 0.68
COc1ccc(N(C)C(=O)[C@H](Cc2ccccc2)NC(=O)CN2CCN(C(=O)c3ccc(NC(C)=O)cc3)CC2=O)cc1 | > 1.16 | > 1.05 | > 213 | – | – | 1.1
COc1ccc(-n2c(SCC#N)nnc2[C@H](Cc2ccccc2)NC(=O)Cc2c(C)[nH]c3ccccc23)cc1 | 36 | 163 | – | 0.59 | 2.69 | 0.22

SMILES | selectivity ratio [1] | selectivity ratio [2] | CC50 at 120 h [3] [µM] | EC50 [4] [µM] | EC50 [5] [µM] | Ratio EC50 [6]
COc1ccc(-n2c(SCCF)nnc2[C@H](Cc2ccccc2)NC(=O)Cc2c(C)[nH]c3ccccc23)cc1 | 6 | 20 | – | 1.24 | 4.07 | 0.3
COc1ccc(N(C)C(=O)[C@H](Cc2ccccc2)NC(=O)CN2CCN(C(=O)c3ccc(NC(=O)C(F)(F)F)cc3)CC2=O)cc1 | > 13.1 | > 1.24 | > 195 | – | 15 | 10.54
COC(=O)C(C)(C)Sc1nnc([C@H](Cc2ccccc2)NC(=O)Cc2c(C)[nH]c3ccccc23)n1-c1ccc(OC)cc1 | – | 8 | 22.6 | 2.88 | > 22.6 | 0.13
COc1ccc(N(C)C(=O)[C@H](Cc2cc(F)cc(F)c2)NC(=O)CN(Cc2ccc(F)cc2)C(=O)Cc2c(C)[nH]c3ccccc23)cc1 | – | 8 | 22.6 | 2.79 | > 22.6 | < 0.12
COc1ccc(N(C)C(=O)[C@H](Cc2cc(F)cc(F)c2)NC(=O)CN(Cc2ccc(F)cc2)C(=O)Cc2ccc3ccccc3c2)cc1 | – | – | > 160 | – | – | –
COc1ccc(-n2c(SCCN3CCOCC3)nnc2[C@H](Cc2ccccc2)NC(=O)Cc2c(C)[nH]c3ccccc23)cc1 | 16 | 103 | – | 0.79 | 4.98 | 0.16
COc1ccc(-n2c(SCCN(C)C)nnc2[C@H](Cc2ccccc2)NC(=O)Cc2c(C)[nH]c3ccccc23)cc1 | – | 27 | – | 0.85 | > 22.9 | < 0.04
COc1ccc(N(C)C(=O)[C@H](Cc2ccccc2)NC(=O)CN2CCN(C(=O)c3ccc(NS(C)(=O)=O)cc3)CC2=O)cc1 | – | > 1.05 | > 201 | – | – | < 0.96
COc1ccc(-n2c(SCc3cccnc3)nnc2[C@H](Cc2ccccc2)NC(=O)Cc2c(C)[nH]c3ccccc23)cc1 | – | 8 | 24 | 2.99 | > 7.81 | < 0.38
COc1ccc(-n2c(SCCC(F)(F)F)nnc2[C@H](Cc2ccccc2)NC(=O)Cc2c(C)[nH]c3ccccc23)cc1 | – | 11 | 30.8 | 2.87 | > 30.8 | < 0.09
COc1ccc(N(C)C(=O)[C@H](Cc2cc(F)cc(F)c2)NC(=O)CN2CCN(C(=O)c3ccc(NC(C)=O)cc3)CC2=O)cc1 | 1.02 | 1.11 | 196 | – | – | 0.92
COc1ccc(N(C)C(=O)[C@H](Cc2ccccc2)NC(=O)Cn2ccc(NC(=O)c3ccc(Br)cc3)cc2=O)cc1 | – | – | 23.5 | > 23.5 | > 23.5 | –
COc1ccc(N(C)C(=O)[C@H](Cc2cc(F)cc(F)c2)NC(=O)CN(Cc2ccc(C#N)cc2)C(=O)Cc2ccc3ccccc3c2)cc1 | > 1 | – | > 189 | – | – | 1.17
COc1ccc(-n2c(SCCCN3CCOCC3)nnc2[C@H](Cc2ccccc2)NC(=O)Cc2c(C)[nH]c3ccccc23)cc1 | 13 | 83 | – | 0.59 | 3.73 | 0.16
COc1ccc(N(C)C(=O)[C@H](Cc2ccccc2)NC(=O)Cn2ccc(NC(=O)c3ccc4ccccc4c3)cc2=O)cc1 | – | – | 27.6 | > 27.6 | > 27.6 | –
